Measurements pooled from the literature.
Target: Histamine H2 receptor (HRH2, Homo sapiens, UniProt P25021)

The inhibition of O=C(c1ccc(F)cc1)N(Cc1ccccc1)C1CCCCC1 is reported as -3% (cell-free assay; 10 µM).
For CCN(Cc1ccccc1C(F)(F)F)C(=O)C1CCN(S(=O)(=O)c2ccc3[nH]ncc3c2)CC1, the inhibition was 5% (ligand displacement; radioligand; 10 µM).
N#Cc1cc(Cn2c(N3CCCC3)nc3ccccc32)ccc1F gave an inhibition of 64.1% (ligand displacement; 10 µM).
For Cc1nc(N)sc1CCCNC(=N)NCCCCCCCCNC(=N)NCCCc1sc(N)nc1C, the Emax was 52% (GTPγS binding; agonist; radiometric; cell membranes).
The inhibition of N#Cc1ccc(Nc2ccc3[nH]c(=O)[nH]c3c2)c(Cl)c1 is reported as 2.26% (cell-free assay; 10 µM).
For CCN(CC)c1ccc(C2Nc3ccc(C(=O)c4ccccc4)cc3NC3=C2C(=O)CC(C)(C)C3)cc1 (stereo not drawn), the inhibition was 38% (ligand displacement; radioligand; 10 µM).
With O=C(c1ccc(Cl)cc1)N(Cc1ccccc1)C1CCCCC1 the inhibition was -27.3% (cell-free assay; 10 µM).
O=C1N=C(N2CCCCN2)S/C1=C\c1ccc(F)cc1O gave an inhibition of less than 10% (ligand displacement; radioligand; 10 µM).
For CCCNc1nc2ccccc2n1Cc1ccc(Cl)cc1, the inhibition was 83.3% (ligand displacement; 10 µM).
N=C(NCCCCCCCCCCCCN)NCCCc1c[nH]cn1 has an Emax of 66% (GTPγS binding; agonist; radiometric; cell membranes).
The inhibition of COCCOc1nc(-c2ccc(Cl)nc2)nc2c1CN(C(=O)c1ncn3ccccc13)CC2 is reported as -0.24% (ligand displacement; 10 µM).
With O=C(Nc1ccc(S(=O)(=O)N2CCC(Cl)CC2)cc1)c1ccc([N+](=O)[O-])o1 the inhibition was 10% (ligand displacement; radioligand; 10 µM).
